Measured values of several laboratories.
Each line is one published result; the experiments were not run side by side.
Target: Interleukin-1 receptor-associated kinase 1 (IRAK1, Homo sapiens, UniProt P51617)

C[C@@]1(Cc2ccc(C#N)cc2)C(=O)N(c2cc(Cl)cc(Cl)c2)c2ncc(C(=O)NC3(c4nc(C5CCC5)no4)CC3)n21 — remaining binding (cell-free assay, competition with immobilised ligand; 1 µM): 100%
N[C@@H]1CCN(c2nccc(-c3cnn4ncccc34)n2)C1 — remaining binding (binding; 1 µM): 100%
O=C(NCCCN1CCOCC1)c1ccc(Nc2ncc(Cl)c(-c3ccc(Cl)s3)n2)cc1 — remaining binding (binding, competition with immobilised ligand; 1 µM): 0.15%
C[C@H](c1cccc(C#N)c1)n1cc(Cl)cc(C(N)=O)c1=N — remaining binding (cell-free assay, competition with immobilised ligand; 1 µM): 71%
COc1cnc(Nc2cccc(S(N)(=O)=O)c2)nc1N1CCN(c2ccccc2)CC1 — remaining binding (binding, competition with immobilised ligand; 1 µM): 68%
C[C@H]1CCN(c2nccc(-c3cnn4ncccc34)n2)C1 — remaining binding (binding; 1 µM): 100%
Cc1cnc(Nc2ccc(C(=O)N3CCC(N4CCCC4)CC3)cc2)nc1-c1cc2ccccc2s1 — remaining binding (binding, competition with immobilised ligand; 1 µM): 0%
Cc1nccc(COC(=O)N2C[C@@H]3[C@@H](CNC(=O)c4ccc5[nH]nnc5c4)[C@@H]3C2)n1 — remaining binding (cell-free assay, competition with immobilised ligand; 1 µM): 81%
O=C(c1ccc(Nc2ncc(Cl)c(-c3cc4ccccc4s3)n2)cc1)N1CCC(N2CCCC2)CC1 — remaining binding (binding, competition with immobilised ligand; 1 µM): 0%
CC1CCCN1c1nccc(-c2cnn3ncccc23)n1 (stereo not drawn) — remaining binding (binding; 1 µM): 85%
O=C(NCC1CCOCC1)c1n[nH]cc1NC(=O)c1c(F)cccc1F — remaining binding (binding, competition with immobilised ligand; 1 µM): 98%
CN(c1nccc(-c2cnn3ncccc23)n1)C1CC1 — remaining binding (binding; 1 µM): 100%
C=CC(=O)N1CCC(C(=O)NCC(=O)N2CCN(c3nc(-c4cnc(N)nc4C(F)F)nc(N4CCOCC4)n3)CC2)CC1 — remaining binding (binding, competition with immobilised ligand; 1 µM): 100%
CCC(=O)N[C@@H]1CC[C@H](C(=O)N(C)c2ccc(-c3nc4ccccc4o3)cc2)C1 — remaining binding (cell-free assay, competition with immobilised ligand; 1 µM): 100%
CN(C)c1nccc(-c2cnn3ncccc23)n1 — remaining binding (binding; 1 µM): 71%
FC(F)(F)Oc1cccc(-c2cnc3ccc(-c4ccncc4)nn23)c1 — remaining binding (cell-free assay, competition with immobilised ligand; 5 µM): 10%
O=S(=O)(NC1CCC(c2cc(F)ccc2F)(S(=O)(=O)c2ccc(Cl)cc2)CC1)C(F)(F)F (stereo not drawn) — remaining binding (cell-free assay, competition with immobilised ligand; 1 µM): 93%
COc1ncc2cc3ccccc3nc2c1C#N — remaining binding (cell-free assay, competition with immobilised ligand; 5 µM): 92%
Nc1ncc2c(n1)-c1c([nH]c3ccc(C#CC4CC4)cc13)CCCC2 — remaining binding (binding, competition with immobilised ligand; 1 µM): 96%
CN(CCCC(F)(F)F)c1nccc(-c2cnn3ncccc23)n1 — remaining binding (binding; 1 µM): 100%
N#CC1(c2ccccn2)CCN(Cc2cc(C(=O)N3CCCC3)c(=O)n3ccccc23)CC1 — remaining binding (cell-free assay, competition with immobilised ligand; 1 µM): 100%
